Measured values from ChEMBL document CHEMBL3045650, “Design, synthesis, and 3D-QSAR analysis of novel 1,3,4-oxadiazol-2(3H)-ones as protoporphyrinogen oxidase inhibitors” (J Agric Food Chem, 2010).

tested on: Digitaria sanguinalis; assay: Post-emergence herbicidal activity against Digitaria sanguinalis (hairy crabgrass) assessed as growth inhibition at emulsified concentrate of 150 g/ai ha after 15 days by greenhouse test; type: functional
Procedure, shortened: (§1)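 About 20 seeds sown 1–3 cm deep, grown at 15–30 °C and 50% RH. Monocot seedlings sprayed postemergence at the one-leaf stage with a 100 g/L emulsifiable concentrate (DMF/Tween-80) diluted in water, 150 g ai/ha. Untreated and solvent controls included. Visual rating at 15 days, three replicates.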

Row | Compound | inhibition (INH)
1 | CC(C)(C)c1nn(-c2cc3nc(SCC=C(Cl)Cl)sc3cc2F)c(=O)o1 | 40%
2 | CCCOC(=O)CSc1nc2cc(-n3nc(C(C)(C)C)oc3=O)c(Cl)cc2s1 | 0%
3 | CC(C)OC(=O)CSc1nc2cc(-n3nc(C(C)(C)C)oc3=O)c(Cl)cc2s1 | 0%
4 | C=CCSc1nc2cc(-n3nc(C(C)(C)C)oc3=O)c(Cl)cc2s1 | 0%
5 | COC(=O)CSc1nc2cc(-n3nc(C(C)(C)C)oc3=O)c(Cl)cc2s1 | 0%
6 | CC(C)(C)OC(=O)CSc1nc2cc(-n3nc(C(C)(C)C)oc3=O)c(Cl)cc2s1 | 0%
7 | CC(C)(C)OC(=O)CSc1nc2cc(-n3nc(C(C)(C)C)oc3=O)c(F)cc2s1 | 0%
8 | CC(C)(C)c1nn(-c2cc3nc(SCC=C(Cl)Cl)sc3cc2Cl)c(=O)o1 | 0%
9 | C=CCSc1nc2cc(-n3nc(C(C)(C)C)oc3=O)c(F)cc2s1 | 0%
10 | COC(=O)Sc1nc2cc(-n3nc(C(C)(C)C)oc3=O)c(F)cc2s1 | 0%
11 | Cc1nn(-c2cc(NS(C)(=O)=O)c(Cl)cc2Cl)c(=O)n1C(F)F [SULFENTRAZONE] | 70%

tested on: Echinochloa crus-galli; assay: Post-emergence herbicidal activity against Echinochloa crus-galli (barnyard grass) assessed as growth inhibition at emulsified concentrate of 150 g/ai ha after 15 days by greenhouse test; type: functional; procedure, shortened: as §1

Row | Compound | inhibition (INH)
12 | CC(C)(C)c1nn(-c2cc3nc(SCC=C(Cl)Cl)sc3cc2F)c(=O)o1 | 50%
13 | CCCOC(=O)CSc1nc2cc(-n3nc(C(C)(C)C)oc3=O)c(Cl)cc2s1 | 0%
14 | CC(C)OC(=O)CSc1nc2cc(-n3nc(C(C)(C)C)oc3=O)c(Cl)cc2s1 | 0%
15 | C=CCSc1nc2cc(-n3nc(C(C)(C)C)oc3=O)c(Cl)cc2s1 | 0%
16 | COC(=O)CSc1nc2cc(-n3nc(C(C)(C)C)oc3=O)c(Cl)cc2s1 | 0%
17 | CC(C)(C)OC(=O)CSc1nc2cc(-n3nc(C(C)(C)C)oc3=O)c(Cl)cc2s1 | 0%
18 | CC(C)(C)OC(=O)CSc1nc2cc(-n3nc(C(C)(C)C)oc3=O)c(F)cc2s1 | 0%
19 | CC(C)(C)c1nn(-c2cc3nc(SCC=C(Cl)Cl)sc3cc2Cl)c(=O)o1 | 0%
20 | C=CCSc1nc2cc(-n3nc(C(C)(C)C)oc3=O)c(F)cc2s1 | 0%
21 | COC(=O)Sc1nc2cc(-n3nc(C(C)(C)C)oc3=O)c(F)cc2s1 | 0%
22 | Cc1nn(-c2cc(NS(C)(=O)=O)c(Cl)cc2Cl)c(=O)n1C(F)F [SULFENTRAZONE] | 75%

tested on: Eclipta prostrata; assay: Post-emergence herbicidal activity against Eclipta prostrata assessed as growth inhibition at emulsified concentrate of 150 g/ai ha after 15 days by greenhouse test; type: functional
Procedure, shortened: (§2)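 About 20 seeds sown 1–3 cm deep, grown at 15–30 °C and 50% RH. Dicot seedlings sprayed postemergence at the two-leaf stage with a 100 g/L emulsifiable concentrate (DMF/Tween-80) diluted in water, 150 g ai/ha. Untreated and solvent controls included. Visual rating at 15 days, three replicates.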

Row | Compound | inhibition (INH)
23 | CC(C)(C)c1nn(-c2cc3nc(SCC=C(Cl)Cl)sc3cc2F)c(=O)o1 | 60%
24 | CCCOC(=O)CSc1nc2cc(-n3nc(C(C)(C)C)oc3=O)c(Cl)cc2s1 | 0%
25 | CC(C)OC(=O)CSc1nc2cc(-n3nc(C(C)(C)C)oc3=O)c(Cl)cc2s1 | 0%
26 | C=CCSc1nc2cc(-n3nc(C(C)(C)C)oc3=O)c(Cl)cc2s1 | 60%
27 | COC(=O)CSc1nc2cc(-n3nc(C(C)(C)C)oc3=O)c(Cl)cc2s1 | 50%
28 | CC(C)(C)OC(=O)CSc1nc2cc(-n3nc(C(C)(C)C)oc3=O)c(Cl)cc2s1 | 30%
29 | CC(C)(C)OC(=O)CSc1nc2cc(-n3nc(C(C)(C)C)oc3=O)c(F)cc2s1 | 0%
30 | CC(C)(C)c1nn(-c2cc3nc(SCC=C(Cl)Cl)sc3cc2Cl)c(=O)o1 | 40%
31 | C=CCSc1nc2cc(-n3nc(C(C)(C)C)oc3=O)c(F)cc2s1 | 40%
32 | COC(=O)Sc1nc2cc(-n3nc(C(C)(C)C)oc3=O)c(F)cc2s1 | 0%
33 | Cc1nn(-c2cc(NS(C)(=O)=O)c(Cl)cc2Cl)c(=O)n1C(F)F [SULFENTRAZONE] | 100%

tested on: Amaranthus retroflexus; assay: Post-emergence herbicidal activity against Amaranthus retroflexus assessed as growth inhibition at emulsified concentrate of 150 g/ai ha after 15 days by greenhouse test; type: functional; procedure, shortened: as §2

Row | Compound | inhibition (INH)
34 | CC(C)(C)c1nn(-c2cc3nc(SCC=C(Cl)Cl)sc3cc2F)c(=O)o1 | 60%
35 | CCCOC(=O)CSc1nc2cc(-n3nc(C(C)(C)C)oc3=O)c(Cl)cc2s1 | 70%
36 | CC(C)OC(=O)CSc1nc2cc(-n3nc(C(C)(C)C)oc3=O)c(Cl)cc2s1 | 50%
37 | C=CCSc1nc2cc(-n3nc(C(C)(C)C)oc3=O)c(Cl)cc2s1 | 70%
38 | COC(=O)CSc1nc2cc(-n3nc(C(C)(C)C)oc3=O)c(Cl)cc2s1 | 70%
39 | CC(C)(C)OC(=O)CSc1nc2cc(-n3nc(C(C)(C)C)oc3=O)c(Cl)cc2s1 | 40%
40 | CC(C)(C)OC(=O)CSc1nc2cc(-n3nc(C(C)(C)C)oc3=O)c(F)cc2s1 | 0%
41 | CC(C)(C)c1nn(-c2cc3nc(SCC=C(Cl)Cl)sc3cc2Cl)c(=O)o1 | 70%
42 | C=CCSc1nc2cc(-n3nc(C(C)(C)C)oc3=O)c(F)cc2s1 | 60%
43 | COC(=O)Sc1nc2cc(-n3nc(C(C)(C)C)oc3=O)c(F)cc2s1 | 40%
44 | Cc1nn(-c2cc(NS(C)(=O)=O)c(Cl)cc2Cl)c(=O)n1C(F)F [SULFENTRAZONE] | 100%

tested on: Brassica juncea; assay: Post-emergence herbicidal activity against Brassica juncea assessed as growth inhibition at emulsified concentrate of 150 g/ai ha after 15 days by greenhouse test; type: functional; procedure, shortened: as §2

Row | Compound | inhibition (INH)
45 | CC(C)(C)c1nn(-c2cc3nc(SCC=C(Cl)Cl)sc3cc2F)c(=O)o1 | 70%
46 | CCCOC(=O)CSc1nc2cc(-n3nc(C(C)(C)C)oc3=O)c(Cl)cc2s1 | 0%
47 | CC(C)OC(=O)CSc1nc2cc(-n3nc(C(C)(C)C)oc3=O)c(Cl)cc2s1 | 0%
48 | C=CCSc1nc2cc(-n3nc(C(C)(C)C)oc3=O)c(Cl)cc2s1 | 70%
49 | COC(=O)CSc1nc2cc(-n3nc(C(C)(C)C)oc3=O)c(Cl)cc2s1 | 0%
50 | CC(C)(C)OC(=O)CSc1nc2cc(-n3nc(C(C)(C)C)oc3=O)c(Cl)cc2s1 | 50%
51 | CC(C)(C)OC(=O)CSc1nc2cc(-n3nc(C(C)(C)C)oc3=O)c(F)cc2s1 | 0%
52 | CC(C)(C)c1nn(-c2cc3nc(SCC=C(Cl)Cl)sc3cc2Cl)c(=O)o1 | 70%
53 | C=CCSc1nc2cc(-n3nc(C(C)(C)C)oc3=O)c(F)cc2s1 | 60%
54 | COC(=O)Sc1nc2cc(-n3nc(C(C)(C)C)oc3=O)c(F)cc2s1 | 0%
55 | Cc1nn(-c2cc(NS(C)(=O)=O)c(Cl)cc2Cl)c(=O)n1C(F)F [SULFENTRAZONE] | 100%

tested on: Poa annua; assay: Post-emergence herbicidal activity against Poa annua assessed as growth inhibition at emulsified concentrate of 150 g/ai ha after 15 days by greenhouse test; type: functional; procedure, shortened: as §1

Row | Compound | inhibition (INH)
56 | CC(C)(C)c1nn(-c2cc3nc(SCC=C(Cl)Cl)sc3cc2F)c(=O)o1 | 50%
57 | CCCOC(=O)CSc1nc2cc(-n3nc(C(C)(C)C)oc3=O)c(Cl)cc2s1 | 0%
58 | CC(C)OC(=O)CSc1nc2cc(-n3nc(C(C)(C)C)oc3=O)c(Cl)cc2s1 | 0%
59 | C=CCSc1nc2cc(-n3nc(C(C)(C)C)oc3=O)c(Cl)cc2s1 | 0%
60 | COC(=O)CSc1nc2cc(-n3nc(C(C)(C)C)oc3=O)c(Cl)cc2s1 | 0%
61 | CC(C)(C)OC(=O)CSc1nc2cc(-n3nc(C(C)(C)C)oc3=O)c(Cl)cc2s1 | 0%
62 | CC(C)(C)OC(=O)CSc1nc2cc(-n3nc(C(C)(C)C)oc3=O)c(F)cc2s1 | 0%
63 | CC(C)(C)c1nn(-c2cc3nc(SCC=C(Cl)Cl)sc3cc2Cl)c(=O)o1 | 0%
64 | C=CCSc1nc2cc(-n3nc(C(C)(C)C)oc3=O)c(F)cc2s1 | 0%
65 | COC(=O)Sc1nc2cc(-n3nc(C(C)(C)C)oc3=O)c(F)cc2s1 | 0%

target: T1, Protoporphyrinogen oxidase (Homo sapiens, UniProt P50336); assay: Inhibition of Homo sapiens (human) recombinant protoporphyrinogen oxidase expressed in Escherichia coli JM109 assessed as oxidation of protoporphyrinogen IX substrate by fluorescence assay
T1 sequence (P50336 whole entry): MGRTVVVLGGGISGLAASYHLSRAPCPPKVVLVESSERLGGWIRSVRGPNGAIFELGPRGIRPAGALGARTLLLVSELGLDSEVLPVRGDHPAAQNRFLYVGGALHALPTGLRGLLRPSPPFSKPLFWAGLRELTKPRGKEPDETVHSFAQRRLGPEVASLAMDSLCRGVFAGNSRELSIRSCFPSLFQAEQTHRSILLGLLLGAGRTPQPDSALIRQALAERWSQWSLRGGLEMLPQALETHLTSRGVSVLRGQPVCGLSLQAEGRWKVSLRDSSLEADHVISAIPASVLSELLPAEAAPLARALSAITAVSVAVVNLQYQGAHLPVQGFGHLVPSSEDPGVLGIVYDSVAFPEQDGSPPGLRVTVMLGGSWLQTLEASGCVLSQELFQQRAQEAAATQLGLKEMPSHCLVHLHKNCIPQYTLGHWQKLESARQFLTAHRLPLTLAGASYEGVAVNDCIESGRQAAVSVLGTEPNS

Row | Compound | Ki
66 | C#CCSc1nc2cc(-n3nc(C(C)(C)C)oc3=O)c(Cl)cc2s1 | 8610 nM
67 | CCOC(=O)CCCSc1nc2cc(-n3nc(C(C)(C)C)oc3=O)c(Br)cc2s1 | 5830 nM
68 | CC(C)(C)c1nn(-c2cc3nc(SCC=C(Cl)Cl)sc3cc2Br)c(=O)o1 | 18600 nM
69 | CC(C)(C)c1nn(-c2cc3nc(SCC=C(Cl)Cl)sc3cc2F)c(=O)o1 | 10900 nM
70 | CCCOC(=O)CSc1nc2cc(-n3nc(C(C)(C)C)oc3=O)c(Cl)cc2s1 | 980 nM
71 | CC(C)OC(=O)CSc1nc2cc(-n3nc(C(C)(C)C)oc3=O)c(Cl)cc2s1 | 2170 nM
72 | C=CCSc1nc2cc(-n3nc(C(C)(C)C)oc3=O)c(Cl)cc2s1 | 3110 nM
73 | COC(=O)CSc1nc2cc(-n3nc(C(C)(C)C)oc3=O)c(Cl)cc2s1 | 1070 nM
74 | CC(C)(C)OC(=O)CSc1nc2cc(-n3nc(C(C)(C)C)oc3=O)c(Cl)cc2s1 | 840 nM
75 | CC(C)(C)OC(=O)CSc1nc2cc(-n3nc(C(C)(C)C)oc3=O)c(F)cc2s1 | 1590 nM
76 | CC(C)(C)c1nn(-c2cc3nc(SCC=C(Cl)Cl)sc3cc2Cl)c(=O)o1 | 10200 nM
77 | C=CCSc1nc2cc(-n3nc(C(C)(C)C)oc3=O)c(F)cc2s1 | 15900 nM
78 | COC(=O)Sc1nc2cc(-n3nc(C(C)(C)C)oc3=O)c(F)cc2s1 | 720 nM
79 | Cc1nn(-c2cc(NS(C)(=O)=O)c(Cl)cc2Cl)c(=O)n1C(F)F [SULFENTRAZONE] | 720 nM
